Screening data from PubChem BioAssay.
Rows were chosen to be rich in hits. Some 3.1% of all compounds tested hit in one or more screens of this group.
FN deposit inh – fibronectin deposition inhibition. AH1F fibroblasts, Alexa488-fibronectin deposition fluorescence, overnight. inhibition, % at 12.6 µM. hit rate 0.086% among 350,000. AID 743247;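 active means mean inhibition across replicates of 30% or more, regardless of how many single replicates reach that level; inconclusive means mean under 30% yet at least half of replicates reach 30%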;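 further: positive control wells lacked labelled fibronectin entirely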
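Measured by – fluorescence 485/525 nm · System – AH1F fibroblast monolayer, labelled fibronectin deposition · Amount – 10000 cells per well · Buffer or medium – serum-reduced DMEM (2% serum) · Doses – single dose, pinned · Also added – fluorescent fibronectin at 24 nM final · Schedule – 1 h cell attachment, overnight exposure to compound and label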
PGC1a acetyl inh – lowers PGC1a acetylation signal in U2OS cells | AlphaScreen anti-acetyl-lysine; with virally co-expressed GCN5 acetyltransferase | hit rate 0.17% among 350,000 | inhibition, % at 15.6 µM | AID 651687;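 active means every replicate shows inhibition of at least 40%; inconclusive means mean inhibition at least 40% but some replicate below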;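 further: 0% = neutral control wells and 100% = positive control wells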
EWS-Fli block – blocks EWS/Fli oncoprotein-driven transcription; hit rate 0.67% among 350,000; inhibition, % at 12.6 µM; AID 651661; A673 NR0B1-luciferase reporter, viability-normalised;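 active means mean inhibition of at least 50% after viability correction, with every replicate also passing that limit; inconclusive means mean reaches 50% but only one of two replicates passes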;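 further: firefly luciferase signal divided by Alamar Blue viability fluorescence both relative to DMSO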
FGF22 binding – shifts melting point of recombinant human FGF22; Q9HCT0; recombinant FGF22 thermal shift, SYPRO orange fluorescence; percent of sucrose octasulfate shift, DMSO zero; activity (Tm shift, normalised), % at 9.99 µM; hit rate 1.5% among 340,000; AID 651658;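 active means mean Tm shift, scaled 0 neutral to 100 positive control, at about 1.3% or above, every replicate too, limit read from the data; inconclusive means no clear call, values can overlap the other calls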
Target sequence (Q9HCT0 whole entry, looked up): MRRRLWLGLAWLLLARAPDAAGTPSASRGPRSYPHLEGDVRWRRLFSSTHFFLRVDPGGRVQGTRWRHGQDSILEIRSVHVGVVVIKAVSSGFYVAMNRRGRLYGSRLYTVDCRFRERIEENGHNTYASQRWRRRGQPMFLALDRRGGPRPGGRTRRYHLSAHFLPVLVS
Env fusion inh – inhibitors of HIV Env-mediated cell fusion; HeLa-JRFL Env/CEM21 cell fusion, luciferase; hit rate 1.1% among 360,000; AID 651610; inhibition, % at 12.3 µM;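 active means mean replicate inhibition score of at least 50 and every replicate individually at or above 50; inconclusive means only one of the two criteria met; inactive means mean below 50 and not all replicates reaching 50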;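 further: 0% = plate neutral controls and 100% = maraviroc near 300 nM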
PAX8 inh HTS – lowers PAX8-driven luciferase in RMG-I cells; RMG-I TPO-luciferase reporter, SteadyGlo, 24 h; inhibition, % at 12.6 µM; hit rate 1.2% among 360,000; AID 652154;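 active means mean replicate inhibition at least 60% with every replicate also reaching 60%; inconclusive means only one of the two criteria is met; inactive means mean below 60% and not all replicates reaching 60%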;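 further: luciferase light reporting Pax8 driven TPO promoter activity; plate controls were median of neutral control wells for no effect and mitoxantrone controls for full effect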
The depositor's hits bear a star; u = inconclusive; x = not tested or not shown; [ ] = another dose, or the depositor's remark.

SMILES | FN deposit inh | PGC1a acetyl inh | EWS-Fli block | FGF22 binding | Env fusion inh | PAX8 inh HTS
COc1ccc2nc(C)cc(SCC(=O)Nc3c(C)cccc3C)c2c1 | x | x | 74* | 0 | 8 | -13
Cc1cc(C)nc(SCc2nnc(SCC(=O)Nc3ccc(C)c(C)c3)n2Cc2ccco2)n1 | x | 1 | x | x | 54* | 6
N#C/C(=N/Nc1ccc(OC(F)(F)F)cc1)C(N)=S | -13 | 0 | -35 | 0 | -33 | 81*
NC(=S)NN=C1CCSCC1 | -3 | -1 | -2 | 43* | -14 | -23
C[C@@H]1CN([C@H](C)CO)C(=O)c2cc(NC(=O)Nc3ccc(C(F)(F)F)cc3)ccc2O[C@@H](C)CCCCO[C@@H]1CN(C)Cc1ccccc1 | -3 | -17 | 25 | -1 | u | 109*
C=C1CCC[C@]2(C)C[C@H]3OC(=O)C(CN4CCOCC4)[C@H]3C[C@@H]12 (stereo partly specified) | -1 | -2 | 9 | 0 | 9 | 34
O=C(O)CCCC(=O)Nc1cccc([N+](=O)[O-])c1 | 5 | x | 2 | 43* | 4 | -3
COc1ccc(S(=O)(=O)CCC(=O)N2CCN(c3ccccc3F)CC2)cc1 | -18 | x | 3 | 44* | 3 | 3
CCCNC(=O)C[C@H]1CC[C@@H]2[C@@H](COc3ccc(NC(=O)c4cccc(C(F)(F)F)c4)cc3C(=O)N2C)O1 | -19 | 0 | 4 | 0 | 65*[16.7 µM] | 16
COc1cccc(-c2ccc([C@H]3[C@@H](CO)N4C(=O)CN(C(=O)C5CCCC5)C[C@@H]34)cc2)c1 | -14 | -15 | -6 | x | 22[16.7 µM] | -10
CCC1=Nc2cc(C(=O)NCC3CCCO3)ccc2Sc2ccc(Cl)cc21 (stereo unspecified) | -7 | 7 | 57* | 0 | -6 | 43
C[C@@H]1CN([C@H](C)CO)C(=O)CCCn2nncc2CO[C@H]1CN(C)C(=O)Nc1ccc(-c2cccs2)cc1 | -3 | -14 | 1 | 0 | x | 70*
COc1cc(CNCCN2CCOCC2)ccc1OCc1ccc(Cl)cc1Cl | x | 101* | x | x | x | x
C[C@@H]1CCCCO[C@H](CN(C)C(=O)CCC(F)(F)F)[C@H](C)CN([C@H](C)CO)C(=O)c2cc(NS(=O)(=O)c3cccs3)ccc2O1 | x | 1 | 0 | 0 | 45[16.7 µM] | 18
C[C@H]1CN([C@@H](C)CO)C(=O)c2c(c3ccccc3n2C)-c2ccccc2CO[C@@H]1CN(C)Cc1ccc(Oc2ccccc2)cc1 | -5 | x | 3 | x | x | 56
CC(C)c1ccc(NC(=O)CNS(=O)(=O)c2ccc(F)cc2)cc1 | -5 | -4 | 14 | 43* | 18 | 26
C[C@H]1CN([C@@H](C)CO)S(=O)(=O)c2ccc(-c3ccncc3)cc2O[C@H]1CN(C)Cc1cccnc1 | 8 | 10 | 6 | 0 | -21[16.7 µM] | x
COc1ccc(-c2c[n+]3c(n2-c2ccc(C)cc2)CCCCC3)cc1 | 3 | 5 | 24 | 0 | 11 | 99*
CC(C)Oc1cc(NC(=O)CSCC(=O)Nc2cccc(C(F)(F)F)c2)c(Cl)cc1Cl | x | -32 | x | 0 | 62* | x
CN(C)c1ccc2c(c1)[C@H]1C[C@@H](CC(=O)NCc3ccc(Oc4ccccc4)cc3)O[C@@H](CO)[C@H]1O2 | -1 | 10 | 18 | -1 | 11[16.7 µM] | 24
C=CCn1c(Cc2ccc(OCC)cc2)nnc1SCC(N)=O | 1 | 11 | x | x | 77* | x
C[C@@H]1CCCCO[C@H](CN(C)C(=O)Nc2ccc(C(F)(F)F)cc2)[C@H](C)CN([C@H](C)CO)C(=O)c2cc(NC(=O)Cc3ccccc3)ccc2O1 | x | 12 | 10 | 0 | 26[16.7 µM] | 10
C[C@H]1CN([C@@H](C)CO)C(=O)c2c(c3ccccc3n2C)-c2ccccc2CO[C@H]1CN(C)C(=O)Nc1cccc(F)c1 | -4 | x | 2 | 0 | 88* | 11
C[C@H](CO)N1C[C@H](C)[C@H](CN(C)Cc2ccc(-c3ccccc3)cc2)Oc2c(NC(=O)C3CC3)cccc2C1=O | x | -10 | 3 | 0 | x | x
CCc1ccc(C2C3=C(CCCC3=O)OC3=C2C(=O)CCC3)cc1 | -3 | x | 11 | 43* | -39 | 10
SMILES | FN deposit inh | PGC1a acetyl inh | EWS-Fli block | FGF22 binding | Env fusion inh | PAX8 inh HTS
C[C@@H]1CN([C@@H](C)CO)C(=O)c2cc(NC(=O)CCCN(C)C)ccc2O[C@@H](C)CCCCO[C@@H]1CN(C)C(=O)Cc1ccccc1 | x | 2 | -10 | 0 | -6[16.7 µM] | 13
O=C1CN(C(=O)/C=C/c2ccc(Cl)cc2)c2ccccc2N1 | 4 | 5 | 3 | 0 | 0 | -2
CC(=O)c1ccc(NC(=O)COC(=O)C2CCN(S(=O)(=O)c3cccs3)CC2)cc1 | 0 | x | 0 | 0 | 5 | 1
Cc1nn(-c2ccccc2)c(N)c1C1(O)C(=O)N(C(C)C)c2ccccc21 (stereo unspecified) | 6 | x | 15 | 0 | -2 | 0
O=C(C[C@@H]1C[C@H]2c3cc(NC(=O)Nc4ccccc4)ccc3O[C@H]2[C@H](CO)O1)NC1CCCC1 | 2 | 2 | -10 | -1 | -14[16.7 µM] | 9
COC(=O)[C@]1(C)N[C@H](CN(C)S(=O)(=O)c2ccc(OC(F)(F)F)cc2)[C@@H]2C(=O)N(Cc3ccccc3)C(=O)[C@@H]21 | -5 | x | -2 | 0 | 82* | -5
Cc1csc2ncc(C(=O)Nc3ccc(C(F)(F)F)cc3)c(=O)n12 | -20 | 5 | 3 | 0 | 18 | 39
COc1ccc2c3c(n(C)c2c1)[C@@H](CO)N(Cc1ccccc1)CC31CN(C)C1 | x | 5 | -5 | 0 | x | x
CN(C)c1nc(OCCNC(=O)COc2ccc(Cl)cc2Cl)nc(N2CCOCC2)n1 | 0 | x | x | x | 41* | -4
COc1ccc(C#Cc2ccc3c(c2)O[C@H](CN(C)C(=O)CN2CCOCC2)[C@@H](C)CN([C@H](C)CO)S3(=O)=O)cc1 | x | 16 | 1 | x | -3[16.7 µM] | -4
O=C(N[C@H]1CC[C@H](CCNC(=O)C2CCCCC2)O[C@H]1CO)c1ccncc1 | 1 | -6 | 0 | -1 | 7[16.7 µM] | -24
CCOc1ccccc1-c1cc(C(=O)N/N=C/c2cccnc2)c2ccccc2n1 | -8 | x | 0 | 0 | 11 | -1
